ChEMBL document CHEMBL1671813, “Discovery of potent competitive antagonists and positive modulators of the P2X2 receptor” (J Med Chem, 2011)

How the values were obtained:
P2X purinoceptor 2 = target: T1, P2X purinoceptor 2 (Rattus norvegicus, UniProt P49653); test: Antagonist activity against rat P2X2 receptor expressed in Xenopus laevis oocyte assessed as inhibition of ATP-induced inward current by two-electrode voltage-clamp electrophysiology
T1 sequence (P49653 whole entry): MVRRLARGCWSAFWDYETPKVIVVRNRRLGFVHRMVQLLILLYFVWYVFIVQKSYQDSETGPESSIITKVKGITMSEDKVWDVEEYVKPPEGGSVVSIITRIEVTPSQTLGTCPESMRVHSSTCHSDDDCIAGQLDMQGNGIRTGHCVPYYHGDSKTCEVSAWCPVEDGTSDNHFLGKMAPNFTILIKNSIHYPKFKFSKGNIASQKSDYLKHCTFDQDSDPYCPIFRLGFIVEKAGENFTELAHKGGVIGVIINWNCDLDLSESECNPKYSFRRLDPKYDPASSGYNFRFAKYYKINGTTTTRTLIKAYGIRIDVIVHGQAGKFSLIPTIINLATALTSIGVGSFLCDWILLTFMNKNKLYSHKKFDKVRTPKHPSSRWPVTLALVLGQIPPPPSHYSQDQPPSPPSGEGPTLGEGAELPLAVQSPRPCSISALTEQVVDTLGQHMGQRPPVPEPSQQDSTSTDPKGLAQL

P2X purinoceptor 4 = target: T2, P2X purinoceptor 4 (Rattus norvegicus, UniProt P51577); test: Antagonist activity against rat P2X4 receptor expressed in Xenopus laevis oocyte assessed as inhibition of ATP-induced inward current by two-electrode voltage-clamp electrophysiology
T2 sequence (P51577 whole entry): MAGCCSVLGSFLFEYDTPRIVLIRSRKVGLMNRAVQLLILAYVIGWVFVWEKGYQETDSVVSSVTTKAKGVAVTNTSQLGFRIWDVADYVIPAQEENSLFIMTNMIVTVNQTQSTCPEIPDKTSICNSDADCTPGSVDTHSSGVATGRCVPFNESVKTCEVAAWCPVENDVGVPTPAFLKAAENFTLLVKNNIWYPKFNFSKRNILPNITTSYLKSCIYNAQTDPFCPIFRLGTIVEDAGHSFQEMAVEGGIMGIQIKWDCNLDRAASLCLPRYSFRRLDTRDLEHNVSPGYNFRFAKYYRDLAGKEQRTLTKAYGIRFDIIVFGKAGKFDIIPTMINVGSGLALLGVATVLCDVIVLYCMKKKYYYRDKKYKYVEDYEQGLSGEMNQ

[1] = target: P2Y purinoceptor 6 (Rattus norvegicus) (UniProt Q63371); test: Antagonist activity against rat P2Y6 receptor expressed in 1321N1 astrocytoma cells by calcium mobilization assay
P2Y purinoceptor 4 = P2Y purinoceptor 4 (Homo sapiens, UniProt P51582); test: Antagonist activity against human P2Y4 receptor expressed in 1321N1 astrocytoma cells by calcium mobilization assay; format: functional, cell-based
Procedure, shortened: (§1)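 Astrocytoma cell lines stably transfected with human P2Y2, human P2Y4 or rat P2Y6 receptor. Inhibition of receptor-mediated intracellular calcium mobilization was measured.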

P2Y purinoceptor 2 = P2Y purinoceptor 2 (Homo sapiens, UniProt P41231); test: Antagonist activity against human P2Y2 receptor expressed in 1321N1 astrocytoma cells by calcium mobilization assay; format: functional, cell-based
Procedure, shortened: as §1

[2] = target: T3, P2X purinoceptor 2 (Rattus norvegicus) (UniProt P49653); test: Antagonist activity against rat P2X2 receptor expressed in Xenopus laevis oocyte assessed as potentiation of ATP-induced inward current at 100 nM by two-electrode voltage-clamp electrophysiology
T3 sequence (whole entry): T1 sequence (P49653 whole entry)

Chain of P2Y purinoceptor 2 (P41231 whole entry): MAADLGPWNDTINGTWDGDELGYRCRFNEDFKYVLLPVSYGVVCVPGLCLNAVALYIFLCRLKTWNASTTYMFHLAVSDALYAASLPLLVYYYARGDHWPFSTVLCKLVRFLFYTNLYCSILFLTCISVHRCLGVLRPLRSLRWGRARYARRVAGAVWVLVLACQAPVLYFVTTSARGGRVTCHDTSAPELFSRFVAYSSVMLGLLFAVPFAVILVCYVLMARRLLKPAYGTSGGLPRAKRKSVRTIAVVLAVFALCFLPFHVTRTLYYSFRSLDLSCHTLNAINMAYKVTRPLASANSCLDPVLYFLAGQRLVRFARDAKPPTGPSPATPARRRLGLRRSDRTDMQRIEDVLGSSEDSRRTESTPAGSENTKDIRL
Chain of P2Y purinoceptor 4 (P51582 whole entry): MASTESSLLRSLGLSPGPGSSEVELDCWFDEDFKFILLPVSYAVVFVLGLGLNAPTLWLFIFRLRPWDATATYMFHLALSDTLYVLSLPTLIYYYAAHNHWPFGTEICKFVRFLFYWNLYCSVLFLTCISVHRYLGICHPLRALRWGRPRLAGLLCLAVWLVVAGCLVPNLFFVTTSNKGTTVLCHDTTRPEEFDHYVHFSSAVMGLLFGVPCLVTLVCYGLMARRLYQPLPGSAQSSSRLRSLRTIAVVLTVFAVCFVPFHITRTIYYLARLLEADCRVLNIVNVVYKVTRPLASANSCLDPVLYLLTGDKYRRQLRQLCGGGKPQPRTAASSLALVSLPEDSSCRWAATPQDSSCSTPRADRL

Row | SMILES | IC50 (P2X purinoceptor 2) [µM] | IC50 (P2X purinoceptor 4) [µM] | IC50 [1] [µM] | IC50 (P2Y purinoceptor 4) [µM] | IC50 (P2Y purinoceptor 2) [µM] | potentiation % [2] [%]
1 | Nc1c(S(=O)(=O)O)cc(Nc2ccc(Nc3nc(Cl)nc(Cl)n3)c(S(=O)(=O)O)c2)c2c1C(=O)c1ccccc1C2=O | 1.16 | > 10 | – | – | – | –
2 | Nc1c(S(=O)(=O)O)cc(Nc2cc(Cl)ccc2C(=O)O)c2c1C(=O)c1ccccc1C2=O | 1 | > 10 | – | – | – | –
3 | COc1cc(Nc2cc(S(=O)(=O)O)c(N)c3c2C(=O)c2ccccc2C3=O)cc(OC)c1 | > 1 | – | – | – | – | –
4 | Cc1cc(Nc2ccccc2)c2c(c1N)C(=O)c1ccccc1C2=O | > 10 | > 10 | – | – | – | –
5 | Nc1c(S(=O)(=O)O)cc(Nc2cccc(C(F)(F)F)c2)c2c1C(=O)c1ccccc1C2=O | > 1 | – | – | – | – | –
6 | Nc1c(S(=O)(=O)O)cc(Nc2cccc3ccccc23)c2c1C(=O)c1ccccc1C2=O | > 10 | > 10 | – | – | – | –
7 | Nc1c(S(=O)(=O)O)cc(Nc2ccc(Nc3nc(Cl)nc(Cl)n3)cc2)c2c1C(=O)c1ccccc1C2=O | 0.117 | > 10 | 10 | 10 | 12.1 | –
8 | Cc1cc(C)c(Nc2cc(S(=O)(=O)O)c(N)c3c2C(=O)c2ccccc2C3=O)c(C)c1 [ACID BLUE 129] | 1 | > 10 | – | – | – | –
9 | Nc1c(S(=O)(=O)O)cc(Nc2ccc(Cl)cc2C(=O)O)c2c1C(=O)c1ccccc1C2=O | 1 | > 10 | – | – | – | –
10 | Cc1cc(C)cc(Nc2cc(S(=O)(=O)O)c(N)c3c2C(=O)c2ccccc2C3=O)c1 | – | – | – | – | – | 106
11 | Nc1c(S(=O)(=O)O)cc(Nc2ccc(Nc3nc(O)nc(O)n3)cc2)c2c1C(=O)c1ccccc1C2=O | 0.197 | > 10 | – | 10 | 30 | –
12 | COc1ccccc1Nc1cc(S(=O)(=O)O)c(N)c2c1C(=O)c1ccccc1C2=O | 2 | > 10 | – | – | – | –
13 | COc1nc(Cl)nc(Nc2ccc(Nc3cc(S(=O)(=O)O)c(N)c4c3C(=O)c3ccccc3C4=O)cc2S(=O)(=O)O)n1 | 0.582 | > 10 | > 10 | > 10 | 24.2 | –
14 | Nc1c(S(=O)(=O)O)cc(Nc2cccc(Nc3nc(Cl)nc(Cl)n3)c2)c2c1C(=O)c1ccccc1C2=O | 0.086 | – | > 10 | 10 | 24.3 | –
15 | Nc1c(S(=O)(=O)O)cc(Nc2ccc(O)cc2)c2c1C(=O)c1ccccc1C2=O | 0.588 | > 10 | 5.3 | 2.22 | – | –
16 | CCOc1ccccc1Nc1cc(S(=O)(=O)O)c(N)c2c1C(=O)c1ccccc1C2=O | 1 | > 10 | – | – | – | –

Row | SMILES | IC50 (P2X purinoceptor 2) [µM] | IC50 (P2X purinoceptor 4) [µM] | IC50 [1] [µM] | IC50 (P2Y purinoceptor 4) [µM] | IC50 (P2Y purinoceptor 2) [µM] | potentiation % [2] [%]
17 | CCc1cccc(Nc2cc(S(=O)(=O)O)c(N)c3c2C(=O)c2ccccc2C3=O)c1 | > 1 | – | – | – | – | –
18 | Cc1cccc(Nc2cc(S(=O)(=O)O)c(N)c3c2C(=O)c2ccccc2C3=O)c1C | 1 | > 10 | – | – | – | –
19 | Cc1cccc(Nc2cc(C)c(N)c3c2C(=O)c2ccccc2C3=O)c1 | > 10 | > 10 | – | – | – | –
20 | Cc1c(N)cccc1Nc1cc(S(=O)(=O)O)c(N)c2c1C(=O)c1ccccc1C2=O | 1 | > 10 | – | – | – | –
21 | Nc1c(S(=O)(=O)O)cc(NC2CCCCC2)c2c1C(=O)c1ccccc1C2=O | 1 | > 10 | – | – | – | –
22 | Nc1c(S(=O)(=O)O)cc(Nc2ccc(S(=O)(=O)O)c(Nc3nc(O)nc(O)n3)c2)c2c1C(=O)c1ccccc1C2=O | 0.3 | – | – | – | – | –
23 | Nc1c(S(=O)(=O)O)cc(Nc2cc(Nc3nc(Cl)nc(Cl)n3)cc(C(=O)O)c2)c2c1C(=O)c1ccccc1C2=O | 0.293 | > 10 | 2.55 | 1.45 | 3.27 | –
24 | Cc1ccc(Nc2cc(S(=O)(=O)O)c(N)c3c2C(=O)c2ccccc2C3=O)c(C)c1 | 1 | > 10 | – | – | – | –
25 | Nc1c(S(=O)(=O)O)cc(Nc2ccc(Nc3ncccn3)cc2)c2c1C(=O)c1ccccc1C2=O | > 1 | > 10 | – | – | – | –
26 | Nc1c(S(=O)(=O)O)cc(Nc2ccc(Oc3ccccc3)cc2)c2c1C(=O)c1ccccc1C2=O | 1 | > 10 | – | – | – | –
27 | Nc1c(S(=O)(=O)O)cc(Nc2ccc(Nc3nc(Cl)nc(Nc4ccccc4S(=O)(=O)O)n3)c(S(=O)(=O)O)c2)c2c1C(=O)c1ccccc1C2=O [CIBACRON BLUE 3GA] | > 1 | 40 | – | – | – | –
28 | Nc1cc(Nc2cc(S(=O)(=O)O)c(N)c3c2C(=O)c2ccccc2C3=O)cc(C(=O)O)c1 | 1 | > 10 | – | – | – | –
29 | Cc1cc(C)c(Nc2cc(S(=O)(=O)O)c(N)c3c2C(=O)c2ccccc2C3=O)c(C)c1N | 1 | > 10 | – | – | – | –
30 | Nc1c(S(=O)(=O)O)cc(Nc2ccc(Nc3ncccn3)c(S(=O)(=O)O)c2)c2c1C(=O)c1ccccc1C2=O | 1 | > 10 | – | – | – | –
31 | CCOP(=O)(Cc1ccc(Nc2cc(S(=O)(=O)O)c(N)c3c2C(=O)c2ccccc2C3=O)cc1)OCC | 1 | > 10 | – | – | – | –
32 | Nc1c(S(=O)(=O)O)cc(Nc2cc(F)cc(F)c2)c2c1C(=O)c1ccccc1C2=O | > 1 | – | – | – | – | –

Other lines, results leading:

Row | IC50 (P2X purinoceptor 2) [µM] | IC50 (P2X purinoceptor 4) [µM] | IC50 [1] [µM] | IC50 (P2Y purinoceptor 4) [µM] | IC50 (P2Y purinoceptor 2) [µM] | potentiation % [2] [%] | SMILES
33 | 1 | > 10 | 84.6 | – | – | – | Nc1c(S(=O)(=O)O)cc(Nc2ccccc2)c2c1C(=O)c1ccccc1C2=O [ACID BLUE 25]
34 | 1 | > 10 | – | – | – | – | Nc1c(S(=O)(=O)O)cc(Nc2ccc(O)c(C(=O)O)c2)c2c1C(=O)c1ccccc1C2=O
35 | 1 | > 10 | – | – | – | – | Nc1c(S(=O)(=O)O)cc(Nc2ccc(S(=O)(=O)O)cc2)c2c1C(=O)c1ccccc1C2=O
36 | 0.1 | – | > 10 | 21.8 | – | – | Nc1c(S(=O)(=O)O)cc(Nc2cccc(Cl)c2)c2c1C(=O)c1ccccc1C2=O
37 | 1 | > 10 | – | – | – | – | Nc1ccccc1Nc1cc(S(=O)(=O)O)c(N)c2c1C(=O)c1ccccc1C2=O
38 | > 1 | – | – | – | – | – | Nc1c(S(=O)(=O)O)cc(Nc2cccc([N+](=O)[O-])c2)c2c1C(=O)c1ccccc1C2=O
39 | > 10 | > 10 | – | – | – | – | Nc1ccc(Nc2cc(S(=O)(=O)O)c(N)c3c2C(=O)c2ccccc2C3=O)cc1
40 | > 10 | > 10 | – | – | – | – | Nc1c(S(=O)(=O)O)cc(Nc2ccccc2S(=O)(=O)O)c2c1C(=O)c1ccccc1C2=O
41 | 1 | > 10 | – | – | – | – | Nc1c(S(=O)(=O)O)cc(Nc2ccc(C(=O)O)cc2)c2c1C(=O)c1ccccc1C2=O
42 | 1 | > 10 | – | – | – | – | Nc1c(S(=O)(=O)O)cc(Nc2cccc(Br)c2)c2c1C(=O)c1ccccc1C2=O
43 | 0.69 | > 10 | – | – | – | – | CC(=O)Nc1ccc(Nc2cc(S(=O)(=O)O)c(N)c3c2C(=O)c2ccccc2C3=O)cc1
44 | 1 | > 10 | – | – | – | – | Nc1c(S(=O)(=O)O)cc(Nc2ccc(F)cc2)c2c1C(=O)c1ccccc1C2=O
45 | 1.73 | > 10 | – | – | – | – | COc1ccc(Nc2cc(S(=O)(=O)O)c(N)c3c2C(=O)c2ccccc2C3=O)cc1
46 | 1 | > 10 | – | – | – | – | Nc1c(S(=O)(=O)O)cc(Nc2ccc(CC(=O)O)cc2)c2c1C(=O)c1ccccc1C2=O
47 | 1 | > 10 | – | – | – | – | Nc1cc(Nc2cc(S(=O)(=O)O)c(N)c3c2C(=O)c2ccccc2C3=O)ccc1S(=O)(=O)O
48 | 1 | > 10 | – | – | – | – | Nc1c(S(=O)(=O)O)cc(Nc2ccccc2C(=O)O)c2c1C(=O)c1ccccc1C2=O
49 | 1 | > 10 | – | – | – | – | Cc1ccccc1Nc1cc(S(=O)(=O)O)c(N)c2c1C(=O)c1ccccc1C2=O
50 | 1 | > 10 | – | – | – | – | Nc1cccc(Nc2cc(S(=O)(=O)O)c(N)c3c2C(=O)c2ccccc2C3=O)c1
51 | > 1 | – | – | – | – | – | Nc1c(S(=O)(=O)O)cc(Nc2cccc(F)c2)c2c1C(=O)c1ccccc1C2=O
52 | – | – | – | – | – | 110 | Nc1c(S(=O)(=O)O)cc(Nc2ccc(Nc3ccccc3)c(S(=O)(=O)O)c2)c2c1C(=O)c1ccccc1C2=O
53 | 1 | > 10 | – | – | – | – | Nc1ccc(Nc2cc(S(=O)(=O)O)c(N)c3c2C(=O)c2ccccc2C3=O)cc1S(=O)(=O)O
54 | 1 | > 10 | – | – | – | – | Nc1c(S(=O)(=O)O)cc(Nc2ccccc2O)c2c1C(=O)c1ccccc1C2=O
55 | 1 | > 10 | – | – | – | – | Cc1ccc(Nc2cc(S(=O)(=O)O)c(N)c3c2C(=O)c2ccccc2C3=O)cc1
56 | 1 | > 10 | – | – | – | – | Nc1c(S(=O)(=O)O)cc(Nc2cccc(C(=O)O)c2)c2c1C(=O)c1ccccc1C2=O
